In the library only some 3.2% were active in any assay of this set; here they are far more common.
MEKK3 PB1 HTS – modulators of MEKK3-MEK5 PB1 binding, primary screen, biochemical, wildtype MEKK3, multiplex bead flow cytometry, Alexa488-MEK5. Mitogen-activated protein kinase kinase kinase 3 (Homo sapiens), Q99759. bead-based flow cytometry, Alexa488-MEK5 binding to MEKK3; actives lie on both sides; 0 = blocked by unlabeled MEK5, 100 = vehicle. binding response (% of control), % at 10 µM. 290,000 compounds, 1.4% hits;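 active = binding response more than 3 SD above or below the average of its plate-row segment, actives on both sides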;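 also: Alexa488 bead fluorescence after subtracting the streptavidin-only scavenger bead signal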
Apaf1 inhib – inhibitors of human Apaf-1 apoptosome, primary screen, biochemical, DEVD-Rh110 fluorescence, uHTS; reconstituted apoptosome caspase-3 activity; Apoptotic protease-activating factor 1 (Homo sapiens), O14727; 330,000 compounds, 0.71% hits; inhibition, % at 20 µM; active = inhibition of at least 40% at 20 µM;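 also: plate controls were DMSO wells for no effect and DEVD-CHO caspase inhibitor wells for full effect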
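System – cell-free apoptosome with Apaf-1, procaspase-3 and caspase-9 · Buffer or medium – pH 7.5 Hepes buffer with CHAPS, BSA, DTT · Also added – cytochrome c with DEVD-Rh110 · Times – 30 min compound preincubation, 50 min activation, room temperature · Technique – Rh110 fluorescence intensity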
MEKK2 WT-MEK5 – modulators of MEK5 binding to wildtype MEKK2, primary screen, biochemical, multiplex bead flow cytometry, Alexa488-MEK5; Mitogen-activated protein kinase kinase kinase 2 (Homo sapiens), Q9Y2U5; Alexa488-MEK5 binding to MEKK2 WT; actives lie on both sides; binding response (% of control), % at 10 µM; 290,000 compounds, 1.1% hits; in the data active = binding response below about 67% or above about 130%
MEKK2 mut-MEK5 – MEK5 binding signal on mutant MEKK2 PB1, primary screen, biochemical, multiplex bead flow cytometry, Alexa488-MEK5 | Alexa488-MEK5 binding to MEKK2 mutant | percent response, % at 10 µM | 290,000 compounds, 0.35% hits | AID 1530, 2009; in the data active = percent response above about 24%, passing the limit was not always enough
DSG3 Ab inh – inhibitors of pemphigus antibody binding to DSG3, primary screen, biochemical, bead-based, flow cytometry, scFv-GFP. Desmoglein-3 (Homo sapiens), P32926. DSG3-coupled beads, scFv-anti-DSG3-GFP binding; hits give low values. binding (percent of control), % at 10 µM. 310,000 compounds, 0.48% hits;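 active = binding more than 3 SD below its plate's average and above zero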;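 also: hits lower antibody fragment binding to DSG3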
UBC13 polyUb – UBC13 polyubiquitin chain formation inhibitors, primary screen, biochemical, TR-FRET, uHTS; inhibition, % at 20 µM; AID 485273, 2010; 330,000 compounds, 0.47% hits; in the data active = inhibition above about 45%, passing the limit was not always enough
Target sequence (P61088 whole entry, looked up): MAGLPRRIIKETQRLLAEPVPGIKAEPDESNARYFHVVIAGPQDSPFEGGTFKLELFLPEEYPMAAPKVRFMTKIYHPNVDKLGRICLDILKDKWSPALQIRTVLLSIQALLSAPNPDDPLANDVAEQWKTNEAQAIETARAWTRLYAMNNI
MEKK2wt confirm – modulators of MEK5 binding to wildtype MEKK2, confirmation, biochemical, single concentration, multiplex bead flow cytometry; shares compounds with MEKK3 PB1 HTS; Alexa488-MEK5 binding to MEKK2 WT; actives lie on both sides; binding response (% of control), % at 10 µM; 5,900 compounds, 2.4% hits; AID 1892, 2009; in the data active = binding response below about 16% or above about 210%; inactive = in between
MEKK2mut-MEK5 – mutant MEKK2 PB1-MEK5 binding signal retest – biochemical, single concentration, multiplex bead flow cytometry, confirmation; 5,900 compounds, 2% hits; shares compounds with MEKK3 PB1 HTS; AID 1893, 2009; percent response, % at 10 µM; Alexa488-MEK5 binding to MEKK2 mutant; in the data active = percent response mostly above about 71%, no sharp cut-off; inactive = mostly below about 38%;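 also: higher means compound restores mutant binding toward wildtype level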
MEKK3 confirm – MEKK3 wild-type PB1 binding to MEK5, inhibitors, confirmation, biochemical, bead multiplex flow cytometry, single concentration, wildtype; shares compounds with MEKK3 PB1 HTS; Alexa488-MEK5 binding to MEKK3; hits give low values; binding response (% of control), % at 10 µM; 5,900 compounds, 1.8% hits;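 active = binding response below 72% of control, or above a set upper limit, though filed actives all read lower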;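 also: 100% = DMSO only wells and 0% = binding blocked by excess unlabeled MEK5; lower values mean stronger disruption of MEK5 binding to MEKK3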
Casp3 UBC13 ctr – CASP3 inhibitor validation, counterassay for project on UBE2N polyubiquitination blockers, biochemical, one dose. shares compounds with UBC13 polyUb. Recombinant caspase-3, Caspase-Glo 3/7 luminescence, 60 min. inhibition, % at 20 µM. 1,400 compounds, 4% hits;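 active = mean inhibition across replicates above about 26%, limit read from the data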;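 also: plate controls were DMSO with caspase-3 for no effect and DMSO wells lacking enzyme for full effect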
Target sequence (P42574 whole entry, looked up): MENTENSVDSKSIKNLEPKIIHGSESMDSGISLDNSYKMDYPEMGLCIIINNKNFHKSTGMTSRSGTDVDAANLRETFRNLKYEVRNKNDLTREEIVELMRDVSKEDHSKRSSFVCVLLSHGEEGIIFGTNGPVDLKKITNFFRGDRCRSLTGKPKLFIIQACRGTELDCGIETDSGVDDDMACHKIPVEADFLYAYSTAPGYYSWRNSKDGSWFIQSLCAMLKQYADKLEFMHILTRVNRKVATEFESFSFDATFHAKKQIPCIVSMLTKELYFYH
UBC13 conf – UBC13 polyubiquitination inhibitors, single-point retest, confirmation, biochemical, TR-FRET, single concentration; shares compounds with UBC13 polyUb; inhibition, % at 10 µM; 1,400 compounds, 68% hits; AID 488859, 2010; in the data active = inhibition above about 45%
Starred values were filed as active, the others as inactive; . = no result given; [ ] = remark or other dose.

SMILES	MEKK3 PB1 HTS	Apaf1 inhib	MEKK2 WT-MEK5	MEKK2 mut-MEK5	DSG3 Ab inh	UBC13 polyUb	MEKK2wt confirm	MEKK2mut-MEK5	MEKK3 confirm	Casp3 UBC13 ctr	UBC13 conf
COc1ccc(Cn2cc3c(-c4ccc(F)cc4)nnc-3c3cc(OC)c(OC)cc32)cc1	118	34	188*	57*	101	87*	208*	81*	109	-2	39
Cc1ccc(C)c(-c2nc3ccc(N)cc3[nH]2)c1	108	11	33*[inhibitor]	13	107	11	104	7	105	.	.
O=C1c2ccc([N+](=O)[O-])cc2C(=O)N1Cc1cccnc1	111	10	118	25*	118	-9	105	-2	106	.	.
CC(C)N(C(=O)COC(=O)CCC(=O)c1cccs1)c1ccccc1	.	1	.	.	101	17	.	.	.	.	.
Cc1ccc(C(=O)N/C(=C\c2ccc(-c3cccc([N+](=O)[O-])c3)o2)C(=O)NCCCN(C)C)cc1	112	1	141*	22	115	48*	113	6	95	-2	63*
CCOC(=O)C1=C(C)N=c2s/c(=C/c3ccc(OCC(=O)O)c(OC)c3)c(=O)n2C1c1ccc(Cl)cc1 (stereo unspecified)	.	10	.	.	.	-39	.	.	.	.	.
Cc1ccc2c(c1)c1c(n2CC(O)CNC2CCCCC2)CCCC1 (stereo unspecified)	108	34	154*	21	117	61*	133	17	99	2	30
N#CC1=C(N)OC(c2ccccc2)=C(C#N)C1c1ccc2c(c1)OCO2 (stereo unspecified)	133*	11	122	6	104	0	103	4	92	.	.
COc1ccc(C[C@H]2CN3C(=NC[C@@H]3Cc3ccc(O)cc3)N2C[C@H](C)NC(=O)c2ccc(C)c(Br)c2)cc1	117	28	157*	80*	124	59*	4.0*[inhibitor]	-47	2.0*	-1	52*
Cc1c(CCOC(=O)C23CC4(C)CC(C)(CC(C)(C4)C2)C3)sc[n+]1CC(=O)c1ccccc1	98	33	158*	23	89	70*	154	17	106	-4	88*
C#CCOCCOCCOCCNc1nc(N2CCN(C(=O)[C@H](Cc3cc4ccccc4[nH]3)n3cc([C@@H](N)C(C)CC)nn3)CC2)nc(N2CCN(C(=O)[C@H](Cc3cc4ccccc4[nH]3)n3cc([C@@H](N)Cc4ccc(O)cc4)nn3)CC2)n1 (stereo partly specified)	111	60*	313*	162*	.	124*	266*	104*	110	-2	119*
COc1cc(O)c2c(c1)OC(c1ccc(O)cc1)CC2=O (stereo unspecified)	104	-6	97	1	108	4	.	.	.	.	.
CC[C@@H](C)[C@H](CN[C@H](CNC)C(C)C)NC[C@@H](C)c1ccc(CC(C)C)cc1	111	9	185*	22	108	89*	176	71*	118	-2	72*
Cc1ccc(C(=O)OCC(=O)c2ccc(Br)cc2)cc1S(=O)(=O)N1CCOCC1	.	.	.	.	95	.	.	.	.	.	.
Oc1c(Cl)cc(Cl)cc1/C=C/c1ccc2cccc(O)c2n1	100	22	97	-2	102	-33	.	.	.	.	.
Cc1ccc2nc(N(CCCN(C)C)C(=O)c3sc4ccccc4c3Cl)sc2c1	133*	3	155*	9	145	49*	184	54	109	-4	64*
COc1cccc2[nH]c(C(=O)NN)c(N)c12	95	-1	93	-5	103	-6	.	.	.	.	.
CCN(CC)CCCN1C=C2C(=O)C(C)(OC(=O)CCC(=O)OC)C(=O)C(Br)=C2C=C1c1ccc(OC)cc1 (stereo unspecified)	95	34	99	3	97	-72	.	.	.	.	.
CCOC(=O)c1ccc(S(=O)(=O)N2CCN(C3CC(=O)N(c4ccccc4C(F)(F)F)C3=O)CC2)cc1 (stereo unspecified)	.	16	.	.	96	-5	.	.	.	.	.
CC1CCCN(S(=O)(=O)c2cccc(C(=O)OCC(=O)N(C)Cc3c(F)cccc3Cl)c2)C1 (stereo unspecified)	.	35	.	.	108	-13	.	.	.	.	.
CN(C)CCCn1c(SCC(=O)Nc2nc(-c3cccc(Br)c3)cs2)nc2ccccc2c1=O	128*	29	265*	55*	111	116*	272*	166*	114	2	134*
c1cc2c(cc1C1CCCCC1)c1c3n2CCCNC3CCC1 (stereo unspecified)	93	32	165*	18	112	64*	157	25	104	2	72*

Screens (PubChem)
